# From ChEMBL document CHEMBL4330067, “Synthesis and mechanistic studies of diketo acids and their bioisosteres as potential antibacterial agents” (Eur J Med Chem, 2019)
# Activity calls are given as the source filed them. No cut-off for these calls is given here.
# Experiments:
# Escherichia coli [1] = assay: Antibacterial activity against Escherichia coli MRAE26 after overnight incubation; assay type: functional
# Procedure, shortened: (§1)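 Multidrug-resistant E. coli isolates in Luria broth, test range 8 to 1024 µg/mL (ciprofloxacin 0.49 to 63.3 µg/mL). Inoculum 10 µL of a 1000-fold diluted 0.1 OD600 culture, incubated overnight at 37 °C. OD read at 600 nm. % inhibition = (a−b)/a×100, with media and compound-colour blanks subtracted.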
# Pseudomonas aeruginosa [2] = assay: Bactericidal activity against Pseudomonas aeruginosa at sub-MIC after 10 hrs by spectrophotometric analysis; assay type: functional, organism-based
# Procedure, shortened: (§2)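 Growth kinetics in 50 mL nutrient broth seeded at approx. 2×10⁶ cells/mL, compound at 2MIC, MIC and ½MIC, 37 °C at 160 rpm. Ciprofloxacin 10 µg/mL as positive control. 1 mL aliquots taken every 2 h from 0 to 22 h. Turbidity read at 600 nm and OD plotted against time.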
# Escherichia coli [3] = assay: Anti-biofilm activity against Escherichia coli assessed as poor cell density at 2MIC after 24 hrs by SEM analysis; assay type: functional, organism-based
# Pseudomonas aeruginosa [4] = assay: Antibacterial activity against Pseudomonas aeruginosa MTCC 2453 after 24 hrs by broth dilution assay; assay type: functional; conditions: MTCC 2453, 24 h
# Procedure, shortened: (§3)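 Broth dilution per NCCLS in nutrient broth, serial dilutions 1000 to 7.8 µg/mL, DMSO below 4% final. Inoculum approx. 2.5×10⁶ cells/mL, 37 °C with shaking at 150 rpm for 24 h. MIC taken as the lowest concentration with no visible growth. Ciprofloxacin served as positive control.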
# Enterococcus faecalis [5] = assay: Anti-biofilm activity against Enterococcus faecalis after 24 hrs by XTT assay; assay type: functional, organism-based
# Procedure, shortened: (§4)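 Biofilm XTT reduction assay: serial dilutions 1000 to 7.8 µg/mL in tryptic soy broth, inoculum approx. 5×10⁵ CFU/mL, 37 °C for 24 h static. Non-adherent cells removed by PBS wash, XTT added, 90 min at 37 °C in dark, absorbance at 490 nm. IC50 (50% inhibition of biofilm formation) read from dose-response curves.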
# [6] = Inhibition of Mycobacterium tuberculosis methionine aminopeptidase 1C using Met-AMC as substrate by Dixon method
# Escherichia coli [7] = assay: Antibacterial activity against Escherichia coli MROB11 at 512 ug/mL after 24 hrs by broth dilution assay relative to control; assay type: functional; procedure, shortened: as §1
# Escherichia coli [8] = assay: Synergistic antibacterial activity against Escherichia coli MRC17 assessed as ciprofloxacin MIC at 16 to 1024 ug/mL after 18 hrs by checkerboard method; assay type: functional; conditions: MRC17, 18 h
# Procedure, shortened: (§5)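 Checkerboard combination with ciprofloxacin in Mueller-Hinton broth: compound 1024 to 16 µg/mL crossed with ciprofloxacin 128 to 2 µg/mL. Inoculum 5×10⁵ CFU/mL suspension, 18 h at 37 °C. Fractional inhibitory concentration index derived from the combination.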
# Escherichia coli [9] = assay: Antibacterial activity against Escherichia coli MRA11 after overnight incubation; assay type: functional; procedure, shortened: as §1
# Escherichia coli [10] = assay: Antibacterial activity against Escherichia coli ATCC 25922 after 24 hrs by broth dilution assay; assay type: functional; conditions: ATCC 25922, 24 h; procedure, shortened: as §3
# Pseudomonas aeruginosa [11] = assay: Anti-biofilm activity against Pseudomonas aeruginosa after 24 hrs by XTT assay; assay type: functional, organism-based; procedure, shortened: as §4
# [12] = Cytotoxicity against CHO cells assessed as cell viability at 100 ug/mL after 48 hrs by MTT assay relative to control; assay type: cell-based, Cricetulus griseus; conditions: chinese hamster, read-out: Activity
# Procedure, shortened: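 MTT assay: cells maintained in DMEM with 10% FBS and penicillin/streptomycin at 37 °C, 5% CO2. Seeded at approx. 2×10⁴ cells/well, 24 h before treatment, then exposed to 10 to 400 µg/mL for 48 h at 37 °C. MTT (5 mg/mL stock in PBS) added for 4 h, formazan dissolved in DMSO, A570 read. Triplicate wells; viability given relative to untreated cells.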
# Escherichia coli [13] = assay: Synergistic antibacterial activity against Escherichia coli MRC17 assessed as fractional inhibitory concentration index after 18 hrs in presence of ciprofloxacin by checkerboard method; assay type: functional
# Procedure, shortened: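 Checkerboard combination against MDR E. coli. Test agent gradient 1024–16 µg/mL crossed with ciprofloxacin 128–2 µg/mL in Mueller-Hinton broth. Wells were inoculated with a 5 × 10⁵ CFU/mL suspension and incubated 18 h at 37 °C. Interaction was expressed as the fractional inhibitory concentration index (FICI).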
# Escherichia coli [14] = assay: Synergistic antibacterial activity against Escherichia coli MRAE33 assessed as fractional inhibitory concentration index after 18 hrs in presence of ciprofloxacin by checkerboard method; assay type: functional; procedure, shortened: as §5
# Escherichia coli [15] = assay: Synergistic antibacterial activity against Escherichia coli MRA11 assessed as ciprofloxacin MIC at 16 to 1024 ug/mL after 18 hrs by checkerboard method; assay type: functional; conditions: MRA11, 18 h; procedure, shortened: as §5
# Escherichia coli [16] = assay: Antibacterial activity against Escherichia coli MRC17 at 512 ug/mL after 24 hrs by broth dilution assay relative to control; assay type: functional; procedure, shortened: as §1
# Escherichia coli [17] = assay: Antibacterial activity against Escherichia coli MRC24 after overnight incubation; assay type: functional; procedure, shortened: as §1
# [18] = system: Mycobacterium tuberculosis; assay: Inhibition of Mycobacterium tuberculosis methionine aminopeptidase 1C at 100 uM using Met-AMC as substrate relative to control
# Procedure, shortened: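 Purified MtMetAP1c (4 µM) in 50 mM Hepes pH 7.5 with 150 mM KCl and CoCl2 at three molar equivalents of enzyme. Substrate was L-Met-AMC at 50, 100 or 150 µM. Compounds came from 10 mM DMSO stocks. Percent inhibition was taken against the uninhibited control.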
# Escherichia coli [19] = assay: Antibacterial activity against Escherichia coli MRA11 at 512 ug/mL after 24 hrs by broth dilution assay relative to control; assay type: functional; procedure, shortened: as §1
# Escherichia coli [20] = assay: Anti-biofilm activity against Escherichia coli after 24 hrs by XTT assay; assay type: functional, organism-based; procedure, shortened: as §4
# Enterococcus faecalis [21] = assay: Antibacterial activity against Enterococcus faecalis MTCC 439 after 24 hrs by broth dilution assay; assay type: functional; conditions: MTCC 439, 24 h; procedure, shortened: as §3
# Escherichia coli [22] = assay: Synergistic antibacterial activity against Escherichia coli MRAE33 after 18 hrs in presence of ciprofloxacin by checkerboard method; assay type: functional; conditions: MRAE33, 18 h; procedure, shortened: as §5
# Escherichia coli [23] = assay: Synergistic antibacterial activity against Escherichia coli MRAE33 assessed as ciprofloxacin MIC at 16 to 1024 ug/mL after 18 hrs by checkerboard method; assay type: functional; conditions: MRAE33, 18 h; procedure, shortened: as §5
# Escherichia coli [24] = assay: Antibacterial activity against Escherichia coli MRAE33 at 1024 ug/mL after 24 hrs by broth dilution assay relative to control; assay type: functional; procedure, shortened: as §1
# Klebsiella pneumoniae = assay: Anti-biofilm activity against Klebsiella pneumoniae after 24 hrs by XTT assay; assay type: functional, organism-based; procedure, shortened: as §4
# Streptococcus pneumoniae = assay: Inhibition of Streptococcus pneumoniae methionine aminopeptidase 1A at 100 uM using Met-AMC as substrate relative to control
# Procedure, shortened: (§6)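 Purified MetAP at 4 µM in 50 mM HEPES with 150 mM KCl and CoCl2 at 3 molar equivalents of enzyme. pH 7.5 for SpMetAP1a and EfMetAP1a, pH 8.0 for HsMetAP1b. Substrate L-Met-AMC at 50, 100 and 150 µM. Compounds (10 mM DMSO stocks) tested over 1 to 120 µM for % inhibition; Ki by Dixon method.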
# Escherichia coli [25] = assay: Bactericidal activity against Escherichia coli at 1 to 2 times MIC after 24 hrs by spectrophotometric analysis; assay type: functional, organism-based; procedure, shortened: as §2
# [26] = Inhibition of human methionine aminopeptidase 1B using Met-AMC as substrate by Dixon method; procedure, shortened: as §6
# Escherichia coli [27] = assay: Synergistic antibacterial activity against Escherichia coli MRC17 after 18 hrs in presence of ciprofloxacin by checkerboard method; assay type: functional; conditions: MRC17, 18 h; procedure, shortened: as §5
smiles,measurement,setting,value
Cc1c(C(=O)/C=C(\O)C(=O)N[C@H](C)C(=O)O)oc2ccc(Br)cc12,ICmax,Escherichia coli [1],1024 µg/mL
same,Activity,Pseudomonas aeruginosa [2],Active
same,Activity,Escherichia coli [3],Active
same,MIC,Pseudomonas aeruginosa [4],250 µg/mL
same,IC50,Enterococcus faecalis [5],1240 µg/mL
same,Ki,[6],9.89 µM
same,Activity,Escherichia coli [7],100%
same,MIC,Escherichia coli [8],64 µg/mL
same,ICmax,Escherichia coli [9],512 µg/mL
same,MIC,"Escherichia coli [9]; Escherichia coli, MRA11",512 µg/mL
same,MIC,Escherichia coli [10],62.5 µg/mL
same,IC50,Pseudomonas aeruginosa [11],1.69 µg/mL
same,"viability at 48 h, 100 ug/mL",[12],70%
same,fractional inhibitory concentration index (FICI),Escherichia coli [13],1.5
same,fractional inhibitory concentration index (FICI),Escherichia coli [14],1.0156
same,MIC,Escherichia coli [15],16 µg/mL
same,Activity,Escherichia coli [16],100%
same,ICmax,Escherichia coli [17],512 µg/mL
same,inhibition,[18],87.7%
same,Activity,Escherichia coli [19],100%
same,IC50,Escherichia coli [20],0.404 µg/mL
same,MIC,Enterococcus faecalis [21],125 µg/mL
same,MIC,Escherichia coli [22],16 µg/mL
same,MIC,Escherichia coli [23],2 µg/mL
same,Activity,Escherichia coli [24],>95%
same,IC50,Klebsiella pneumoniae,113 µg/mL
same,inhibition,Streptococcus pneumoniae,98.2%
same,Activity,Escherichia coli [25],Active
same,Ki,[26],22.1 µM
same,MIC,Escherichia coli [27],512 µg/mL
